The source of these data is ChEMBL document CHEMBL4359864, “The synthesis and in vitro biological evaluation of novel fluorinated tetrahydrobenzo[j]phenanthridine-7,12-diones against Mycobacterium tuberculosis” (Eur J Med Chem, 2019).

Each structure is given as a SMILES string.

Data set [1] has as its system Mycobacterium tuberculosis. The data set is described as follows: Induction of ROS generation in Mycobacterium tuberculosis H37Ra ATCC 25177 assessed as increase in superoxide radicals incubated with CMH probe for 50 mins followed by compound addition and measured for 3 to 48 hrs by EPR analysis. Type of data set: functional. In a few lines: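 Mtb H37Ra cultures were exposed to compound, rifampicin or moxifloxacin (2 x MIC), alongside untreated controls. Samples were measured by EPR at 3, 6, 24 and 48 h. Spectra were simulated and double-integrated (aN = 1.58 mT) and converted to absolute CMH radical concentration by calibration. Mean of at least three replicates ± SD; two-way ANOVA with Tukey test.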

The target in data set [2] is T1, CYP450 (Homo sapiens, UniProt P04798+P05177+P05181+P08684+P10632+P10635+P11509+P11712+P13584+P20813+P20815+P20853+P24462+P24903+P33260+P33261+P51589+P78329+P98187+Q02928+Q08477+Q16678+Q16696+Q5TCH4+Q6VVX0+Q7Z449+Q8TAV3+Q96SQ9+Q9HB55). Put plainly: Microsomal stability in human liver microsomes assessed as CYP450-mediated metabolism by measuring compound remaining at 5 uM and measured for 60 mins in presence of NADPH by UPLC-MS/MS analysis (reference value: 100%). As to conditions: read-out: Stability. Type of data set: ADME. In a few lines:
(§1)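 Compound at 5 µM with 0.5 mg/mL liver microsomes in PBS. Phase I was started with 1 mM NADPH; phase II used 2 mM UDPGA. Diclofenac served as reference. Samples taken at 0, 15, 30 and 60 min were quenched in ice-cold acetonitrile, centrifuged at 4°C and analysed by LC-MS. Mean of at least two replicates ± SD.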
For orientation: Liver microsomes are a subcellular fraction often used to study metabolism.

Data set [3] concerns the target UGT (Homo sapiens, UniProt O60656+O75310+O75795+P06133+P0DTE4+P0DTE5+P16662+P19224+P22309+P22310+P35503+P35504+P36537+P54855+Q6UWM9+Q9BY64+Q9HAW7+Q9HAW8+Q9HAW9). The data set is described as follows: Microsomal stability in human liver microsomes assessed as UGT-mediated metabolism by measuring compound remaining at 5 uM and measured for 15 mins in presence of UDPGA by UPLC-MS/MS analysis (reference value: 100%). As to conditions: read-out: Stability. In kind it is ADME. In a few lines: as §1

The nature of data set [4]: Genotoxicity in Salmonella typhimurium TA104 harboring with pr1 assessed as S/N ratio at 1 to 100 uM measured for 4 hrs with 5 mins interval by luminescence based assay. Type of data set: toxicity. As to conditions: salmonella enterica subsp. enterica serovar typhimurium. In a few lines:
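VITOTOX test. Genox (recN2-4) and Cytox (pr1) S. typhimurium TA104 strains were diluted 250-fold and grown in 869 medium for 16 h at 36°C with shaking, then diluted 10-fold and grown 1 h more. Compounds tested at 1, 10 and 100 µM, with or without rat liver S9-mix. Luminescence read for 4 h at 5-min intervals. S/N thresholds: Genox >1.5 genotoxic; Cytox <0.8 toxic, >1.5 luminescence artefact.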

Data set [5] has as its target T1, CYP450. The data set is described as follows: Microsomal stability in human liver microsomes assessed as CYP450-mediated metabolism by measuring compound remaining at 5 uM and measured for 15 mins in presence of NADPH by UPLC-MS/MS analysis (reference value: 100%). In kind it is ADME. As to conditions: read-out: Stability. In a few lines:
as §1

Data set [6] can be described thus: Cytotoxicity against mouse J774A.1 cells assessed as reduction in cell viability incubated for 24 hrs by neutral red uptake assay. In kind it is cell-based, J774.A1. Put shortly:
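J774A.1 cells in DMEM + 10% iFCS, 37°C, 5% CO2, seeded at 40.000 cells/well and left overnight. Twofold dilutions from 128 µM final; 24 h exposure. Neutral red uptake for 3 h, dye extracted with 1:1 ethanol/acetic acid, OD read at 530 nm (reference 620 nm). CC50 = 50% reduction in uptake; mean of triplicates.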

The subject of data set [7] is UGT. The data set is described as follows: Microsomal stability in mouse liver microsomes assessed as UGT-mediated metabolism by measuring compound remaining at 5 uM and measured for 15 mins in presence of UDPGA by UPLC-MS/MS analysis (reference value: 100%). The settings on record: read-out: Stability. In kind it is ADME. In a few lines: as §1
Data set [8] has as its system UGT. Put plainly: Microsomal stability in mouse liver microsomes assessed as UGT-mediated metabolism by measuring compound remaining at 5 uM and measured for 60 mins in presence of UDPGA by UPLC-MS/MS analysis (reference value: 100%). The settings on record: read-out: Stability. Type of data set: ADME. In a few lines:
as §1

Data set [9] deals with UGT. Put plainly: Microsomal stability in mouse liver microsomes assessed as UGT-mediated metabolism by measuring compound remaining at 5 uM and measured for 30 mins in presence of UDPGA by UPLC-MS/MS analysis (reference value: 100%). Type of data set: ADME. The settings on record: read-out: Stability. In a few lines:
as §1

For data set [10], the target named is T1, CYP450. The data set is described as follows: Microsomal stability in human liver microsomes assessed as CYP450-mediated metabolism by measuring compound remaining at 5 uM and measured for 30 mins in presence of NADPH by UPLC-MS/MS analysis (reference value: 100%). Type of data set: ADME. As to conditions: read-out: Stability. In a few lines: as §1
Data set [11] can be described thus: Selectivity index, ratio of […] for cytotoxicity against mouse J774A.1 cells. As to conditions: read-out: Selectivity Index. In kind it is toxicity, cell-based.
The subject of data set [12] is Klebsiella pneumoniae. The data set is described as follows: Antibacterial activity against Klebsiella pneumoniae ATCC 13883 incubated for 24 hrs by resazurin dye based fluorimetric assay. In kind it is functional, organism-based. The settings on record: ATCC 13883, 24 h. In a few lines:
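Resazurin microtiter assay: compounds from 10 mM DMSO stock, twofold serial dilutions from 64 µM final in growth medium, in triplicate. Inoculum from frozen glycerol stocks. Exposure 24 h, or 7 days for Mtb H37Ra (7H9 + 0.5% glycerol + 10% OADC). Then 0.01% resazurin was added and plates were incubated at 37°C until pink. Fluorescence read at ex 550/em 590 nm; mean of triplicates.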
Background: Resazurin is reduced to fluorescent resorufin, in cell work by metabolically active cells.

The CC50 is the concentration giving 50% cytotoxicity. As a reminder, the IC50 is the midpoint of a concentration-inhibition curve. A high value points to a need for much substance. In the case of `O=C1C2=C(C(=O)c3c1cnc1c(F)cccc31)C1CCC2C1` (stereo not drawn), the “fold change (FC)” value in data set [1] stood at 2.85. In addition, the remaining at 1 h, 5 µM in data set [2] came out at 100%; in [8], 61%. In addition, the results for the remaining at 0.25 h, 5 µM in [3], in data set [5] and in [7] were 78%, 100% and 77%, respectively. In addition, the Ratio result in data set [4] is recorded as “>= 0.8”. Moreover, the CC50 at 24 h in data set [6] is 85.5 µM. Further, the remaining at 0.5 h, 5 µM was found to be 70% in data set [9] and 100% in data set [10]. The selectivity ratio in [11] amounted to 19.3. The compound further yielded a 50% inhibitory concentration (IC50) in [12] of more than 64 µM.
For the compound `O=C1C2=C(C(=O)c3c1cnc1ccccc31)C1CCC2C1` (stereo not drawn), the remaining at 1 h, 5 µM in data set [2] was found to be 100%; in [8], 78%. Further, the remaining at 0.25 h, 5 µM in data set [3] is 83%; in data set [5], 100%; in [7], 69%. In data set [4], the Ratio entry was “>= 0.8”. In addition, the CC50 at 24 h in [6] came to 64.5 µM. The figures for the remaining at 0.5 h, 5 µM in data set [9] and in data set [10] were 86% and 100%, respectively. In addition, the selectivity ratio in data set [11] amounted to 10.2. The same compound returned an IC50 in [12] of more than 64 µM.
